Assay results from different studies.
Target: Glycogen synthase kinase-3 alpha (GSK3A, Homo sapiens, UniProt P49840)

CC(=O)ON=C1C=CC(=C(C#N)c2ccccc2)C=C1
activity vs control (enzyme activity, inhibitor, ADP detection; 20 µM): 94%

CO[C@@H]1[C@H](N(C)C(=O)c2ccccc2)C[C@H]2O[C@]1(C)n1c3ccccc3c3c4c(c5c6ccccc6n2c5c31)C(=O)NC4
inhibition (enzyme activity, inhibitor; 1 µM): 14%

Cc1cc(O)c(-c2ccc([C@@H](C)CN(C)C)cc2)c2c1[nH]c(=O)c1sccc12
inhibition (enzyme activity, inhibitor; 0.1 µM): -5.76%

C[C@H]1CC[C@H](n2c3cnccc3c3cnc(Nc4ccc5c(n4)CCN(C(=O)CO)C5)nc32)CC1
remaining signal (cell-free assay; 1 µM): 35%

CCCCC(=O)Nc1ccc(-c2ccc3ncn(CCC)c(=O)c3c2)cn1
remaining binding (binding, competition with immobilised ligand; 0.5 µM): 94%

C1=C/COCc2cc(ccc2OCCN2CCCC2)Nc2nccc(n2)-c2cccc(c2)COC/1
remaining binding (binding; 0.1 µM): 100%

Cc1ccc(NC(=O)c2ccnc(C(F)(F)F)c2)cc1-c1cc(OCCO)nc(N2CCOCC2)c1
remaining binding (binding; 1 µM): 100%

COc1ccc2oc(-c3ccc4nc(N)oc4c3)c/c(=N\c3ccccc3NC(=O)CCN)c2c1
remaining binding (binding; 1 µM): 94%

C=CC(=O)N1CCC([C@@H]2CCNc3c(C(N)=O)c(-c4ccc(Oc5ccccc5)cc4)nn32)CC1
inhibition (enzyme activity, inhibitor; 1 µM): 2%
